Non-standard residues stand in square brackets, D forms with d. Residues, ends and D or L forms follow the SMILES beside them. *: point of attachment. Cha = N[C@@H](CC1CCCCC1)C(=O)O; pGlu = O=C1CC[C@@H](C(=O)O)N1; Nle = CCCC[C@H](N)C(=O)O; Nva = CCC[C@H](N)C(=O)O; Abu = CC[C@H](N)C(=O)O; tBu = CC(C)(C)*
What was measured:
[1] = system: Rattus norvegicus; experiment: Inhibition of haloperidol catalepsy by less than 50% in a dose of 80 mg/kg, iv in adult male Wistar rats; assay type: functional
[2] = Evaluated for hormonal (TSH) releasing activity in adult male albino rats after single intraperitoneal injection using radioimmunoassay; assay type: functional
Summary of the method: (§1)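 Two-point assay in adult male albino rats: single ip injection at 1 and 10 μg. Blood drawn 15 min post-injection. Serum TSH measured by radioimmunoassay (NIAMDD rat TSH-RIA system). Relative potency expressed in percent, with synthetic TRH reference set at 100%.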

[3] = system: Rattus norvegicus; experiment: Anticataleptic effect at effective dose after intravenous administration in adult male Wistar rats.; assay type: functional
Summary of the method: (§2)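 Haloperidol catalepsy induced in adult male Wistar rats by 4 mg/kg ip. Analogues given iv at 5 to 80 mg/kg, 2 h after haloperidol. Read-out is inhibition of catalepsy, taken as a measure of dopaminergic stimulation. Synthetic TRH served as reference standard.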

[4] = system: Rattus norvegicus; experiment: Anticataleptic effect at effective dose after intravenous administration in adult male Wistar rats; assay type: functional; summary of the method: as §2
[5] = system: Rattus norvegicus; experiment: Evaluated for hormonal (TSH) releasing activity in adult male albino rats after single intraperitoneal injection using radioimmunoassay; np -significant but not parallel TSH response to the lower and upper doses used; assay type: functional, organism-based; summary of the method: as §1
[6] = system: Rattus norvegicus; experiment: Evaluated for hormonal (TSH) releasing activity in adult male albino rats after single intraperitoneal injection using radioimmunoassay; np-significant activity but not parallel TSH response to the lower and upper doses used; assay type: functional, organism-based; summary of the method: as §1
[7] = system: Rattus norvegicus; experiment: Evaluated for hormonal (TSH) releasing activity in adult male albino rats after single intraperitoneal injection using radioimmunoassay; np- significant activity but not parallel TSH response to the lower and upper doses used; assay type: functional, organism-based; summary of the method: as §1
[8] = Rattus norvegicus, iv, read-out: ED50

Compound CC(C)C[C@@H](NC(=O)[C@H]1CCC(=O)N1)C(=O)N1CCC[C@@H]1C(=O)O has an inhibition in vivo at 80 mg/kg [1] of 0% and an Activity [2] of 0.1%.

With CC(C)(C)OC[C@H](NC(=O)[C@@H]1CCC(=O)N1)C(=O)N1CCC[C@H]1C(N)=O ([pGlu]-Ser(tBu)-Pro-NH2) the inhibition in vivo at 80 mg/kg [1] was 0% and the Activity [2] was 0.2%.

In the case of C[C@H](NC(=O)[C@@H]1CCC(=O)N1)C(=O)N1CCC[C@H]1C(N)=O ([pGlu]-Ala-Pro-NH2), the inhibition in vivo at 80 mg/kg [1] is reported as 0% and the Activity [2] is reported as 0%.

Work on CC(C)C[C@@H](NC(=O)[C@H]1CCC(=O)N1)C(=O)N1CCC[C@@H]1C(=O)NCCN(C)C yielded an inhibition in vivo at 80 mg/kg [1] of 10% and an Activity [2] of 0%.

NC(=O)[C@@H]1CCCN1C(=O)CNC(=O)[C@@H]1CCC(=O)N1 ([pGlu]-Gly-Pro-NH2) gave an inhibition in vivo at 80 mg/kg [1] of 10% and an Activity [2] of 0%.

NC(=O)[C@@H]1CCCN1C(=O)[C@H](Cc1c[nH]cn1)NC(=O)[C@@H]1CCC(=O)N1 [PROTIRELIN] gave an ED50 [3] of 113 mg/kg, an inhibition in vivo at 80 mg/kg [1] of 40% and an Activity [2] of 100%.

NC(=O)[C@@H]1CCCN1C(=O)[C@@H]1CCCN1C(=O)[C@@H]1CCC(=O)N1 gave an ED50 [4, 8] of 80 mg/kg.

Work on CC(C)C[C@H](NC(=O)[C@@H]1CCC(=O)N1)C(=O)N1CCC[C@H]1C(N)=O [listing 1 of 2 here] yielded an ED50 [4, 8] of 70 mg/kg and an Activity [2] of 0%.

With CCCCCCCCCCNC(=O)[C@H]1CCCN1C(=O)[C@@H](CC(C)C)NC(=O)[C@H]1CCC(=O)N1 the inhibition in vivo at 80 mg/kg [1] was 10% and the Activity [2] was 0%.

For CCC[C@H](NC(=O)[C@@H]1CCC(=O)N1)C(=O)N1CCC[C@H]1C(N)=O ([pGlu]-[Nva]-Pro-NH2), the ED50 [4, 8] was 11.4 mg/kg and the Activity [2] was 0%.

For CCCCCCCC[C@H](NC(=O)[C@@H]1CCC(=O)N1)C(=O)N1CCC[C@H]1C(N)=O, the Activity [5] was “Significant but not parallel” and the inhibition in vivo at 80 mg/kg [1] was 0%.

In the case of CC[C@H](NC(=O)[C@@H]1CCC(=O)N1)C(=O)N1CCC[C@H]1C(N)=O ([pGlu]-[Abu]-Pro-NH2), the ED50 [4, 8] is reported as at least 80 mg/kg and the Activity [2] is reported as 0%.

With CC(C)C[C@H](NC(=O)[C@@H]1CCC(=O)N1)C(=O)N1CCC[C@@H]1C(N)=O the ED50 [4, 8] was over 80 mg/kg and the Activity [2] was 0%.

With COC(=O)[C@H]1CCCN1C(=O)[C@@H](CC(C)C)NC(=O)[C@H]1CCC(=O)N1 the inhibition in vivo at 80 mg/kg [1] was 0% and the Activity [2] was 0%.

With CCNC(=O)[C@H]1CCCN1C(=O)[C@@H](CC(C)C)NC(=O)[C@H]1CCC(=O)N1 the ED50 [4, 8] was 56.6 mg/kg and the Activity [2] was 0%.

NC(=O)[C@@H]1CCCN1C(=O)[C@H](Cc1ccccc1)NC(=O)[C@@H]1CCC(=O)N1 ([pGlu]-Phe-Pro-NH2) gave an inhibition in vivo at 80 mg/kg [1] of 40%.

In the case of CCCC[C@H](NC(=O)[C@@H]1CCC(=O)N1)C(=O)N1CCC[C@H]1C(N)=O ([pGlu]-[Nle]-Pro-NH2), the ED50 [4, 8] is reported as 16.8 mg/kg and the Activity [2] is reported as 3.8%.

CC(C)C[C@@H](NC(=O)[C@@H]1CCC(=O)N1)C(=O)N1CCC[C@H]1C(N)=O showed an ED50 [4, 8] of over 80 mg/kg and an Activity [2] of 0%.

Compound CC(C)[C@H](NC(=O)[C@@H]1CCC(=O)N1)C(=O)N1CCC[C@H]1C(N)=O ([pGlu]-Val-Pro-NH2) has an ED50 [4, 8] of over 80 mg/kg and an Activity [2] of 3.1%.

With CC(C)C[C@@H](NC(=O)[C@H]1CCC(=O)N1)C(=O)N1CCCC1 the inhibition in vivo at 80 mg/kg [1] was 20% and the Activity [6] was “Significant but not parallel”.

CSCC[C@H](NC(=O)[C@@H]1CCC(=O)N1)C(=O)N1CCC[C@H]1C(N)=O ([pGlu]-Met-Pro-NH2) showed an inhibition in vivo at 80 mg/kg [1] of 40% and an Activity [2] of 1%.

In the case of NC(=O)[C@@H]1CCCN1C(=O)[C@@H]1CCCN1C(=O)[C@H]1CCC(=O)N1, the Activity [7] is reported as “Significant but not parallel”.

With NC(=O)[C@@H]1CCCN1C(=O)[C@H](CC1CCCCC1)NC(=O)[C@@H]1CCC(=O)N1 ([pGlu]-[Cha]-Pro-NH2) the inhibition in vivo at 80 mg/kg [1] was 20% and the Activity [2] was 45.6%.

C[C@@H](O)[C@H](NC(=O)[C@@H]1CCC(=O)N1)C(=O)N1CCC[C@H]1C(N)=O ([pGlu]-Thr-Pro-NH2) gave an ED50 [4, 8] of 80 mg/kg and an Activity [2] of 25.7%.

In the case of CC[C@H](C)[C@H](NC(=O)[C@@H]1CCC(=O)N1)C(=O)N1CCC[C@H]1C(N)=O ([pGlu]-Ile-Pro-NH2), the inhibition in vivo at 80 mg/kg [1] is reported as 10% and the Activity [2] is reported as 0.2%.

With CC(C)C[C@H](NC(=O)[C@@H]1CCC(=O)N1)C(=O)N1CCC[C@H]1C(N)=O [listing 2 of 2 here] the ED50 [4] was 40 mg/kg and the Activity [2] was 2.7%.

From ChEMBL document CHEMBL1122665, “Synthesis of thyrotropin-releasing hormone analogues. 1. Complete dissociation of central nervous system effects from thyrotropin-releasing activity” (1984)
